Active and inactive are the calls of the source. No cut-off for these calls is given here. Where only a bound is given, the exact number is not on record here.

For assay [1], the system named is A-375. Description: Proapoptotic activity in human A375 cells assessed as caspase 3-mediated hydrolysis of Ac-DEVD-AMC at 150 uM after 24 hrs by fluorimetry. The format is functional, cell-based. The method, boiled down:
(§1)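 Caspase 3 activity was measured fluorimetrically with a kit after 24 h exposure of HeLa or A375 cells to compound. It was expressed as fold increase over untreated culture. Data come from triplicate analyses in three experiments, given as means ± SD.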

The test system of assay [2] is A-375. Description: Cytotoxicity against human A375 cells assessed as LDH production at 50 to 150 uM after 24 hrs by spectrophotometry. The format is functional, cell-based. The method, boiled down:
(§2)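 LDH release into culture medium after 24 h exposure of HeLa or A375 cells to peptide (50, 100, 150 μM). Medium from untreated cultures served as control, and medium from cells exposed to 1% Triton X-100 served as the 100% release positive control. Data are means ± SD.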

Assay [3] can be described thus: Inhibition of elastase incubated for 30 mins prior to substrate addition by spectrophotometry. The method, boiled down:
(§3)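 Panel of proteases tested up to a maximal 1000 μM inhibitor, each at its own pH: carboxypeptidase Y pH 7.0; chymotrypsin, elastase and trypsin pH 8.0; subtilisin and proteinase K pH 7.5. IC50 and maximal % inhibition were recorded.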

Assay [4] deals with T1, Acylamino-acid-releasing enzyme (Sus scrofa) (UniProt P19205).
T1 sequence (whole entry): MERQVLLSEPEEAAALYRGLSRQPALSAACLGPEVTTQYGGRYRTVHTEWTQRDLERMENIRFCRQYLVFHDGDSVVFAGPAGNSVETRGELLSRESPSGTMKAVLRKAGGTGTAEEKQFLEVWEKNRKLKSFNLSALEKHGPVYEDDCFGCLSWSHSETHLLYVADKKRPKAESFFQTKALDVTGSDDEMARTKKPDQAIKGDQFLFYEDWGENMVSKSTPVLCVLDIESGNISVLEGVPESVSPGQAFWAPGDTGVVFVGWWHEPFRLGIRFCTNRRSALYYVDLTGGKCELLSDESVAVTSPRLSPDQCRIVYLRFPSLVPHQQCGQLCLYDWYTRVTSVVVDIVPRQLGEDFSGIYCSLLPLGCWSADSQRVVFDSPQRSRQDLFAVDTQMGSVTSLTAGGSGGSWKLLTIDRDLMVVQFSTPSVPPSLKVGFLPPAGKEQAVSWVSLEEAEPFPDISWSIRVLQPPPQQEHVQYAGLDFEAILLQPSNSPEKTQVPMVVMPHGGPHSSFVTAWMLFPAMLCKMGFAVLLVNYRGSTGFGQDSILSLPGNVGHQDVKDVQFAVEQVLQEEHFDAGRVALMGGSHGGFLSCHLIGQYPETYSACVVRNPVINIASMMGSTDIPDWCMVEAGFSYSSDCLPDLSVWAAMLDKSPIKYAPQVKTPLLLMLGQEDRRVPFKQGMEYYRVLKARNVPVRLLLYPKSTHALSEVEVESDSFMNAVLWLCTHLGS
The conditions noted are these: 50 uM.

Assay [5] deals with T1, Acylamino-acid-releasing enzyme (Sus scrofa). To be noted: 150 uM.
A short description of assay [6]: Inhibition of subtilisin at 1 mM incubated for 30 mins prior to substrate addition by spectrophotometry. The method, boiled down:
as §3

Assay [7] in a line: Inhibition of trypsin incubated for 30 mins prior to substrate addition by spectrophotometry. In short, it runs like this: as §3
In assay [8] the target is T2, Acylamino-acid-releasing enzyme (Homo sapiens) (UniProt P13798).
T2 sequence (whole entry): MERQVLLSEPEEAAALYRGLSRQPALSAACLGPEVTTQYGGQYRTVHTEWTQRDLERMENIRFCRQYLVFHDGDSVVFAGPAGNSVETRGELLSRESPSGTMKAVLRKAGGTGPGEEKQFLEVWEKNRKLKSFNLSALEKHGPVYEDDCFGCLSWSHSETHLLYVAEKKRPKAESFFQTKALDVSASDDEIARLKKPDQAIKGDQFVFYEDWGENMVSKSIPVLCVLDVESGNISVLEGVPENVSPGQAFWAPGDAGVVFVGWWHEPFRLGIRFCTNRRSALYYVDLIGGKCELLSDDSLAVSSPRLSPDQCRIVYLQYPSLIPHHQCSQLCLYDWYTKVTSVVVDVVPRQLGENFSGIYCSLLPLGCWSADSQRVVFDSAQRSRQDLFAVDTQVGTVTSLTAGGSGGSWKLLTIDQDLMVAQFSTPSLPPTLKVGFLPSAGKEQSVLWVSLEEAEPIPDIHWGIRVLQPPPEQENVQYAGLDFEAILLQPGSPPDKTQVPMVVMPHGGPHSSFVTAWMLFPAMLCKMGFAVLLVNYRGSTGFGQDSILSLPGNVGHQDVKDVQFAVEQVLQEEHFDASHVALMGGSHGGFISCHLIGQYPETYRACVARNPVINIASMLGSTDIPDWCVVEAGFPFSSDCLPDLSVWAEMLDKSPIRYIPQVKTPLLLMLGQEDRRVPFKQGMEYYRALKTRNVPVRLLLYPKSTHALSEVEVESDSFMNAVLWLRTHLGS
Description: Inhibition of APEH in human A375 cells after 24 hrs. To be noted: A-375. Type of assay: cell-based. In short, it runs like this:
(§4)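 Melanoma A375 and cervical HeLa cells were exposed for 24 h to peptide at 50, 100 or 150 μM. Data are means ± SD.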

Assay [9] relates to HeLa. Description: Proapoptotic activity in human HeLa cells assessed as caspase 3-mediated hydrolysis of Ac-DEVD-AMC at 150 uM after 24 hrs by fluorimetry. The format is functional, cell-based. In short, it runs like this:
as §1

Assay [10] in a line: Inhibition of subtilisin incubated for 30 mins prior to substrate addition by spectrophotometry. The method, boiled down: as §3
The target in assay [11] is T1, Acylamino-acid-releasing enzyme (Sus scrofa). To be noted: 50 to 100 uM.
A short description of assay [12]: Inhibition of chymotrypsin incubated for 30 mins prior to substrate addition by spectrophotometry. The method, boiled down:
as §3

In assay [13] the test system is HeLa. Description: Cytotoxicity against human HeLa cells assessed as LDH production after 24 hrs by spectrophotometry. Type of assay: functional, cell-based. In short, it runs like this: as §2
The nature of assay [14]: Inhibition of trypsin at 1 mM incubated for 30 mins prior to substrate addition by spectrophotometry. In short, it runs like this:
as §3

Assay [15] has as its target T2, Acylamino-acid-releasing enzyme (Homo sapiens). Description: Inhibition of APEH in human A375 cells at 150 uM after 24 hrs. Type of assay: cell-based. The conditions noted are these: A-375. The method, boiled down:
as §4

For assay [16] the target is unchanged. Description: Inhibition of APEH in human HeLa cells after 24 hrs. Type of assay: cell-based. The method, boiled down: as §4
Assay [17] can be described thus: Inhibition of chymotrypsin at 1 mM incubated for 30 mins prior to substrate addition by spectrophotometry. In short, it runs like this: as §3
The target in assay [18] is T2, Acylamino-acid-releasing enzyme (Homo sapiens). Kind of assay: Inhibition of APEH in human HeLa cells at 150 uM after 24 hrs. Type of assay: cell-based. In short, it runs like this: as §4
Assay [19] deals with T1, Acylamino-acid-releasing enzyme (Sus scrofa). To be noted: 1 mM.
The nature of assay [20]: Inhibition of proteinase K incubated for 30 mins prior to substrate addition by spectrophotometry. In short, it runs like this:
as §3

Assay [21] in a line: Inhibition of carboxypeptidase Y at 1 mM incubated for 30 mins prior to substrate addition by spectrophotometry. The method, boiled down: as §3
The test system of assay [22] is A-375. Description: Proapoptotic activity in human A375 cells assessed as caspase 3-mediated hydrolysis of Ac-DEVD-AMC at 100 uM after 24 hrs by fluorimetry. Type of assay: functional, cell-based. In short, it runs like this: as §1
Assay [23] relates to HeLa. Kind of assay: Cytotoxicity against human HeLa cells assessed as LDH production at 50 to 150 uM after 24 hrs by spectrophotometry. The format is functional, cell-based. In short, it runs like this:
as §2

Assay [24] has as its target T3, Acylamino-acid-releasing enzyme (Sus scrofa, UniProt P19205).
T3 sequence (P19205 whole entry): T1 sequence (whole entry)
Kind of assay: (§5) Inhibition of pig APEH using acetyl-Ala-pNA as substrate incubated for 2 mins prior to substrate addition by spectrophotometry.

Assay [25] is described as follows: Inhibition of proteinase K at 1 mM incubated for 30 mins prior to substrate addition by spectrophotometry. In short, it runs like this: as §3
Assay [26] is described as follows: Inhibition of elastase at 1 mM incubated for 30 mins prior to substrate addition by spectrophotometry. In short, it runs like this:
as §3

Assay [27] is described as follows: Inhibition of carboxypeptidase Y incubated for 30 mins prior to substrate addition by spectrophotometry. In short, it runs like this:
as §3

Assay [28] concerns HeLa. Kind of assay: Proapoptotic activity in human HeLa cells assessed as caspase 3-mediated hydrolysis of Ac-DEVD-AMC at 100 uM after 24 hrs by fluorimetry. The format is functional, cell-based. In short, it runs like this:
as §1

For assay [29], the target named is T1, Acylamino-acid-releasing enzyme (Sus scrofa). Described as §5.
Assay [30] deals with HeLa. Kind of assay: Cytotoxicity against human HeLa cells assessed as LDH production at 100 uM after 24 hrs by spectrophotometry. Type of assay: functional. The method, boiled down:
as §2

Assay [31] relates to HeLa. Kind of assay: Proapoptotic activity in human HeLa cells assessed as caspase 3-mediated hydrolysis of Ac-DEVD-AMC at 30 uM after 24 hrs by fluorimetry relative to untreated control. Type of assay: functional. The method, boiled down:
as §1

Assay [32] concerns HeLa. Description: Proapoptotic activity in human HeLa cells assessed as caspase 3-mediated hydrolysis of Ac-DEVD-AMC at 50 uM after 24 hrs by fluorimetry relative to untreated control. Type of assay: functional. The method, boiled down: as §1

Broadly, the IC50 is the concentration needed to halve the response being measured. As a reminder, the inhibition is the percentage by which the read-out fell short of the control. Broadly, the Ki is a measure of affinity in units of concentration, obtained from inhibition or displacement. High values mean a looser hold on the target, low ones a stronger hold on the target. For `CSCC[C@@H](NC(=O)[C@@H](CC(C)C)NC(=O)C(F)(F)F)C(=O)N1CCC[C@@H]1C(=O)N[C@H](Cc1cnc[nH]1)C(N)=O`, the result in assay [1], in assay [9], in assay [22] and in [28] was Active. For the same compound, the outcome in [2], in assay [13] and in [23] was inactive. Further, the 50% inhibitory concentration (IC50) in assay [3] was more than 1000 µM; in [7], more than 1000 µM; in assay [10], more than 1000 µM; in assay [12], more than 1000 µM; in assay [20] it was more than 1000 µM; in assay [24], 98 µM. In [27], this compound came in with an IC50 of 210 µM. For the same compound, the inhibition in [4] was more than 25%; in assay [8], “Dose-dependent effect”; in [16], “Dose-dependent effect”. The Imax in assay [5] was 72%; in assay [6] it was less than 1%; in [14] it was less than 1%; in assay [15] it was 50%; in assay [17] it was less than 1%; in assay [18] it was 80%. Moreover, the Imax in [19] was 72%; in [21], 30%; in [25] it was less than 1%; in assay [26], less than 1%. The inhibition entry in [11] is “Active”. Besides, the Ki in assay [24] worked out at 24 µM.
On to `CSCC[C@@H](NC(=O)[C@@H](CC(C)C)NC(C)=O)C(=O)N1CCC[C@@H]1C(=O)N[C@H](Cc1cnc[nH]1)C(N)=O`, for which the inhibition result in [29] was “inactive”.
In the case of `CC[C@@H](C)[C@@H](O)[C@H](C)C(=O)[C@H](C)/C=C(\C)C[C@H](C)[C@@H]1OC(=O)[C@H]1CC` [EBELACTONE B], the Activity in assay [30] is 28%; in assay [13], “Dose-dependent effect”. The “fold change (FC)” value in [31] and in assay [32] was 5 throughout.
On to `CSCC[C@@H](NC(=O)[C@@H](CC(C)C)NC(=O)C(F)(F)F)C(=O)N1CCC[C@@H]1C(=O)N[C@H](CC(=O)O)C(N)=O`, for which the outcome in [13] was inactive.
For the compound `CSCC[C@@H](NC(=O)[C@H](N)CC(C)C)C(=O)N1CCC[C@@H]1C(=O)N[C@H](Cc1cnc[nH]1)C(N)=O`, in assay [29], the inhibition entry was “inactive”.

Source of the values: ChEMBL document CHEMBL2021843, “Small peptide inhibitors of acetyl-peptide hydrolase having an uncommon mechanism of inhibition and a stable bent conformation” (J Med Chem, 2012).
